Measured values published in ChEMBL document CHEMBL1138577, “Design, synthesis of 8-alkoxy-5,6-dihydro-[1,2,4]triazino[4,3-a]quinolin-1-ones with anticonvulsant activity” (Eur J Med Chem, 2009).
Active and inactive are the calls of the source. The calls are words filed in the database; no cut-off is given here.

Assays:
[1] = system: Mus musculus; assay: Anticonvulsant activity in ip dosed C57B/6 mouse assessed as protection against maximal electroshock-induced seizures administered before 30 mins of MES induction; type: functional; details: C57B/6, ip, 0.5 h
In short: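 Compound in polyethyleneglycol-400 given ip to C57B/6 mice (18–25 g, 10 per group) over a dose range. 30 min post-dose, 60-Hz alternating current, 50 mA, applied via corneal electrodes for 0.2 s. Protection scored as abolition of hind-leg tonic maximal extension; doses spanning 10–90% protection used to derive ED50.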

[2] = Neurotoxicity in C57B/6 mouse assessed as inability to maintain equilibrium on 1-in diameter rod for 1 min after 30 mins by rotarod test; type: toxicity, organism-based; details: in vivo
In short: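 Rotarod neurotoxicity: C57B/6 mice (18–25 g, groups of 10) dosed ip with compound in polyethyleneglycol-400 over a dose range; 30 min later placed on 1-in. knurled rod rotating at 6 rpm for 1 min. Toxicity = failure to keep equilibrium in each of three trials; doses spanning 10–90% used for TD50.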

[3] = species: Mus musculus; assay: Protective index, ratio of TD50 for neurotoxicity in C57B/6 mouse to ED50 for anticonvulsant activity in C57B/6 mouse; type: functional
In short: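 PI computed as TD50 (rotarod neurotoxicity) divided by ED50 (MES test), both in ip-dosed C57B/6 mice, compounds in PEG-400, tested 30 min post-dose.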

[4] = system: Mus musculus; assay: Anticonvulsant activity in ip dosed C57B/6 mouse assessed as protection against pentylenetetrazole-induced seizures administered before 30 mins of pentylenetetrazole induction; type: functional; details: C57B/6, ip, 0.5 h
In short: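 Pentylenetetrazole 85 mg/kg sc, a dose convulsing 100% of naïve animals, given 30 min after ip compound (PEG-400 vehicle, several doses) to C57B/6 mice, 18–25 g, groups of 10. ED50 calculated as dose preventing tonic convulsions in 50% of animals.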

[5] = system: Mus musculus; assay: Anticonvulsant activity in ip dosed C57B/6 mouse assessed as protection against isoniazid-induced seizures administered before 30 mins of isoniazid induction measured for 1 hr; type: functional; details: C57B/6, ip
In short: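 Mice (C57B/6, 18–25 g; n=10 per group) dosed ip with compound in PEG-400 at several doses, then challenged 30 min later with isoniazid 250 mg/kg ip, a dose convulsing all naïve animals. Housed singly and watched 1 h for tonic convulsions; ED50 = dose preventing them in 50% of animals.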

[6] = system: Mus musculus; assay: Anticonvulsant activity in ip dosed C57B/6 mouse assessed as protection against thiosemicarbazide-induced seizures administered before 30 mins of thiosemicarbazide induction measured after 1 hr; type: functional; details: C57B/6, ip
In short: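 Thiosemicarbazide 50 mg/kg ip, a dose convulsing 100% of animals, given 30 min after ip test compound (PEG-400, various doses) to C57B/6 mice (18–25 g, n=10/group). Tonic convulsions scored; ED50 calculated as dose preventing them in 50% of treated animals.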

[7] = system: Mus musculus; assay: Anticonvulsant activity in ip dosed C57B/6 mouse assessed as protection against 3 mercaptopropionic acid-induced seizures administered before 30 mins of 3 mercaptopropionic acid induction measured after 1 hr; type: functional; details: C57B/6, ip
In short: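 C57B/6 mice (18–25 g), groups of 10, given test compound ip in polyethyleneglycol-400 across a dose range; 30 min later 3-MP 40 mg/kg in saline injected sc. Endpoint: prevention of tonic convulsions; ED50 calculated as dose protecting 50% of animals.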

[8] = system: Mus musculus; assay: Anticonvulsant activity in ip dosed C57B/6 mouse assessed as protection against strychnine-induced seizures administered before 30 mins of strychnine induction measured for 30 mins; type: functional, organism-based
In short: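 C57B/6 mice (18–25 g, groups of 10) received compound ip in polyethyleneglycol-400; 30 min later strychnine chlorhydrate in saline (1.2 mg/mL, 1 mL/kg) given sc, a dose convulsing all naïve animals. Mice observed individually for 30 min.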

| Compound | ED50 [1] | other results |
| --- | --- | --- |
| CCCCCCOc1ccc2c(c1)CCc1nncc(=O)n1-2 | 19.7 mg/kg | TD50 at 30 min [2]: 82.2 mg/kg; PI [3]: 4.2 |
| O=c1cnnc2n1-c1ccc(OCc3ccccc3)cc1CC2 | 22.8 mg/kg | – |
| CCCCOc1ccc2c(c1)CCc1nncc(=O)n1-2 | 22.7 mg/kg | – |
| O=c1cnnc2n1-c1ccc(OCc3ccc(Cl)cc3Cl)cc1CC2 | 26.4 mg/kg | – |
| O=c1cnnc2n1-c1ccc(OCc3ccccc3Cl)cc1CC2 | 13.7 mg/kg | TD50 at 30 min [2]: 106 mg/kg; PI [3]: 7.7 |
| O=C1CCc2cc(OCc3ccccc3)ccc2N1 | 29.6 mg/kg | – |
| CCCCCCCCCCCCOc1ccc2c(c1)CCc1nncc(=O)n1-2 | 54.8 mg/kg | – |
| O=c1cnnc2n1-c1ccc(OCc3cccc(Cl)c3)cc1CC2 | 22.8 mg/kg | ED50 [4]: 11.3 mg/kg; ED50 [5]: 19.7 mg/kg; ED50 [6]: 15.8 mg/kg; ED50 [7]: 11.8 mg/kg; ED50 [8]: inactive |
| CCCCCOc1ccc2c(c1)CCc1nncc(=O)n1-2 | 21.9 mg/kg | – |
| O=c1cnnc2n1-c1ccc(OCc3cccc(F)c3)cc1CC2 | 31.7 mg/kg | – |
| O=c1cnnc2n1-c1ccc(OCc3ccc(F)cc3)cc1CC2 | 38 mg/kg | – |
| Cc1nnc2n(c1=O)-c1ccc(OCc3ccccc3)cc1CC2 | > 100 mg/kg | – |
| CCCCCCOc1ccc2c(c1)CCc1nnc(C)c(=O)n1-2 | > 100 mg/kg | – |
| O=c1cnnc2n1-c1ccc(OCc3ccc(Cl)cc3)cc1CC2 | 32.9 mg/kg | – |
| CCOc1ccc2c(c1)CCc1nncc(=O)n1-2 | 39.4 mg/kg | – |
| NC(=O)N1c2ccccc2C=Cc2ccccc21 [CARBAMAZEPINE] | – | ED50 [8]: inactive; PI [3]: 6.4 |
| O=c1cnnc2n1-c1ccc(OCc3ccccc3Br)cc1CC2 | 16.4 mg/kg | TD50 at 30 min [2]: 132 mg/kg; PI [3]: 8 |
| CCCCCCCOc1ccc2c(c1)CCc1nncc(=O)n1-2 | 11.4 mg/kg | TD50 at 30 min [2]: 114 mg/kg; PI [3]: 10 |
| O=c1cnnc2n1-c1ccc(OCc3ccccc3F)cc1CC2 | 23.7 mg/kg | – |
| O=c1cnnc2n1-c1ccc(OCc3c(Cl)cccc3Cl)cc1CC2 | 20.5 mg/kg | – |
| c1ccc(COc2ccc3c(c2)CCc2nncn2-3)cc1 | – | ED50 [4]: 24 mg/kg |
| COc1ccc(COc2ccc3c(c2)CCc2nncc(=O)n2-3)cc1 | 56.8 mg/kg | – |
| CCCCCCCCOc1ccc2c(c1)CCc1nncc(=O)n1-2 | 12.7 mg/kg | TD50 at 30 min [2]: 98.6 mg/kg; PI [3]: 7.76 |
| COc1ccc(COc2ccc3c(c2)CCc2nncc(=O)n2-3)cc1OC | 45.6 mg/kg | – |
| CCCOc1ccc2c(c1)CCc1nncc(=O)n1-2 | 32.9 mg/kg | – |
| O=c1cnnc2n1-c1ccc(OCc3ccc(Br)cc3)cc1CC2 | 64.2 mg/kg | – |
| Cc1ccc(COc2ccc3c(c2)CCc2nncc(=O)n2-3)cc1 | 27.4 mg/kg | – |
